# The source made the active and inactive calls. The rule behind the calls is not given here.
# Legend:
# Rattus norvegicus [1] = assay: Anti-cold allodynia effect in Sprague-Dawley rat SNL model assessed as duration of paw withdrawal 100 mg/kg, ip after 1 hrs; assay type: functional; details: route intraperitoneal
# Summary of the method: (§1)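 Left L5 spinal nerve ligation under pentobarbital (65 mg/kg i.p.). Allodynic rats dosed i.p. 100 mg/kg, vehicle 30% v/v PEG 400 in water. Acetone (100-200 µL) misted onto midplantar affected paw after 10 min acclimatization; paw withdrawal duration, mean of three samples at least 3 min apart; n = 4 rats.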
# Rattus norvegicus [2] = assay: Anti-cold allodynia effect in Sprague-Dawley rat SNL model assessed as duration of paw withdrawal 100 mg/kg, ip after 0.5 hr; assay type: functional; details: route intraperitoneal; summary of the method: as §1
# Rattus norvegicus [3] = assay: Anti-cold allodynia effect in Sprague-Dawley rat SNL model assessed as duration of paw withdrawal 100 mg/kg, ip after 2.5 hrs; assay type: functional; details: route intraperitoneal; summary of the method: as §1
# Rattus norvegicus [4] = assay: Antihyperalgesic effects in Sprague-Dawley rat SNL model assessed as duration of paw withdrawal at 100 mg/kg, ip after 1.5 hrs, ip; assay type: functional; details: route intraperitoneal
# Summary of the method: (§2)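 L5 SNL rats (n = 4), dosed 100 mg/kg i.p. (vehicle 30% v/v PEG 400 in water). Pin-prick to midplantar ipsilateral left hindpaw; withdrawal duration, mean of three responses; ≥2 s defined abnormal. Mean ± SEM; one-way ANOVA with Bonferroni versus predrug.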
# Mus musculus [5] = assay: Anticonvulsant activity in Swiss Albino mouse at 300 mg/kg, ip after 4 hrs by scPIC test; assay type: functional, organism-based; design: dose 300 mg/kg
# Summary of the method: (§3)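 Mice (Swiss, 20-25 g) given i.p. doses of 30, 100 and 300 mg/kg under ADD program protocols, three per group, examined at 0.5 and 4 h in MES, scPTZ, scSTY or scPIC seizure tests. Value is the minimum dose protecting half or more of the mice.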
# Rattus norvegicus [6] = assay: Anti-cold allodynia effect in Sprague-Dawley rat SNL model assessed as duration of paw withdrawal 100 mg/kg, ip after 2 hrs; assay type: functional; details: route intraperitoneal; summary of the method: as §1
# Mus musculus [7] = assay: Anticonvulsant activity in Swiss Albino mouse at 300 mg/kg, ip after 0.5 hr by MES test; assay type: functional, organism-based; design: dose 300 mg/kg; summary of the method: as §3
# Mus musculus [8] = assay: Anticonvulsant activity in Swiss Albino mouse at 300 mg/kg, ip after 4 hrs by scSTY test; assay type: functional, organism-based; design: dose 300 mg/kg; summary of the method: as §3
# Rattus norvegicus [9] = assay: Antihyperalgesic effects in Sprague-Dawley rat SNL model assessed as duration of paw withdrawal at 100 mg/kg, ip after 2 hrs, ip; assay type: functional; details: route intraperitoneal; summary of the method: as §2
# Rattus norvegicus [10] = assay: Antihyperalgesic effects in Sprague-Dawley rat CCI model assessed as duration of paw withdrawal at 100 mg/kg, ip after 1 hr; assay type: functional; details: route intraperitoneal
# Rattus norvegicus [11] = assay: Antihyperalgesic effects in Sprague-Dawley rat SNL model assessed as duration of paw withdrawal at 100 mg/kg, ip after 2.5 hrs, ip; assay type: functional; details: route intraperitoneal; summary of the method: as §2
# Rattus norvegicus [12] = assay: Anti-cold allodynia effect in Sprague-Dawley rat SNL model assessed as duration of paw withdrawal 100 mg/kg, ip after 1.5 hrs; assay type: functional; details: route intraperitoneal; summary of the method: as §1
# Mus musculus [13] = assay: Anticonvulsant activity in Swiss Albino mouse at 300 mg/kg, ip after 0.5 hr by scSTY test; assay type: functional, organism-based; design: dose 300 mg/kg; summary of the method: as §3
# Rattus norvegicus [14] = assay: Effect on spontaneous pain in Sprague-Dawley rat CCI model assessed as duration of paw withdrawal at 100 mg/kg, ip after 1 hr; assay type: functional; details: route intraperitoneal
# Summary of the method: (§4)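 CCI rats (n = 4) dosed 100 mg/kg i.p. (vehicle 30% v/v PEG 400 in water). After 10 min acclimatization in a cage 5 cm above ground, cumulative time the ipsilateral paw was held off the floor over 5 min recorded, excluding locomotion lifts. Mean ± SEM; ANOVA/Bonferroni versus predrug.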
# Mus musculus [15] = assay: Analgesic activity in Swiss Albino mouse assessed as inhibition of acetic acid-induced writhing responses at 100 mg/kg, ip; assay type: functional; details: route intraperitoneal
# Summary of the method: (§5)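 Mice in groups of six dosed i.p. at 100 mg/kg, controls receiving 30% v/v PEG 400 in water. Writhing induced by i.p. 0.1 mL of 3% v/v acetic acid 1 h after drug. Writhes (abdominal stretch with at least one hind limb extended) counted over 30 min; % inhibition calculated. Mean ± SEM, Student's t test.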
# Mus musculus [16] = assay: Anticonvulsant activity in Swiss Albino mouse at 300 mg/kg, ip after 4 hrs by MES test; assay type: functional, organism-based; design: dose 300 mg/kg; summary of the method: as §3
# Rattus norvegicus [17] = assay: Effect on spontaneous pain in Sprague-Dawley rat CCI model assessed as duration of paw withdrawal at 100 mg/kg, ip after 2.5 hrs; assay type: functional; details: route intraperitoneal
# Summary of the method: (§6)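 Unilateral CCI of sciatic nerve (Bennett and Xie) in Sprague-Dawley rats under i.p. pentobarbital sodium (65 mg/kg). Spontaneous pain is scored over 5 min after 10 min acclimatization, as cumulative time the ipsilateral paw is held off the floor. Paw lifts from locomotion or repositioning are excluded. Drug is given at 100 mg/kg i.p. with 30% v/v PEG 400 vehicle. Mean ± SEM, n = 4, compared with predrug by ANOVA/Bonferroni.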
# Mus musculus [18] = assay: Anticonvulsant activity in Swiss Albino mouse at 300 mg/kg, ip after 0.5 hr by scPIC test; assay type: functional, organism-based; design: dose 300 mg/kg; summary of the method: as §3
# Mus musculus [19] = assay: Anticonvulsant activity in Swiss Albino mouse at 300 mg/kg, ip after 0.5 hr by scPTZ test; assay type: functional, organism-based; design: dose 300 mg/kg; summary of the method: as §3
# Rattus norvegicus [20] = assay: Antihyperalgesic effects in Sprague-Dawley rat CCI model assessed as duration of paw withdrawal at 100 mg/kg, ip after 2.5 hrs; assay type: functional; details: route intraperitoneal
# Rattus norvegicus [21] = assay: Effect on spontaneous pain in Sprague-Dawley rat CCI model assessed as duration of paw withdrawal at 100 mg/kg, ip after 0.5 hr; assay type: functional; details: route intraperitoneal; summary of the method: as §4
# Rattus norvegicus [22] = assay: Antihyperalgesic effects in Sprague-Dawley rat SNL model assessed as duration of paw withdrawal at 100 mg/kg, ip after 1 hr, ip; assay type: functional; details: route intraperitoneal; summary of the method: as §2
# Mus musculus [23] = assay: Analgesic activity in Swiss Albino mouse assessed as number of acetic acid-induced writhing per 30 min after 100 mg/kg, ip; assay type: functional; details: route intraperitoneal; summary of the method: as §5
# Mus musculus [24] = assay: Neurotoxicity in Swiss Albino mouse at 300 mg/kg, ip after 4 hrs by rotarod test; assay type: functional, organism-based; design: dose 300 mg/kg
# Summary of the method: (§7)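 Swiss mice (20-25 g) are trained on an accelerating rotorod (10 rpm, 3.2 cm rod), then injected i.p. at 30, 100 or 300 mg/kg, with three per group. Neurotoxicity means failure to keep equilibrium for at least 1 min in each of three trials, checked at 0.5 and 4 h. The value reported is the minimum dose affecting half or more of the mice.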
# Rattus norvegicus [25] = assay: Effect on spontaneous pain in Sprague-Dawley rat CCI model assessed as duration of paw withdrawal at 100 mg/kg, ip after 1.5 hrs; assay type: functional; details: route intraperitoneal; summary of the method: as §6
# Rattus norvegicus [26] = assay: Antihyperalgesic effects in Sprague-Dawley rat CCI model assessed as duration of paw withdrawal at 100 mg/kg, ip after 1.5 hrs; assay type: functional; details: route intraperitoneal
# Rattus norvegicus [27] = assay: Antihyperalgesic effects in Sprague-Dawley rat CCI model assessed as duration of paw withdrawal at 100 mg/kg, ip after 2 hrs; assay type: functional; details: route intraperitoneal
# Rattus norvegicus [28] = assay: Antihyperalgesic effects in Sprague-Dawley rat SNL model assessed as duration of paw withdrawal at 100 mg/kg, ip after 0.5 hr, ip; assay type: functional; details: route intraperitoneal; summary of the method: as §2
# Rattus norvegicus [29] = assay: Antihyperalgesic effects in Sprague-Dawley rat CCI model assessed as duration of paw withdrawal at 100 mg/kg, ip after 0.5 hr; assay type: functional; details: route intraperitoneal
# Rattus norvegicus [30] = assay: Effect on spontaneous pain in Sprague-Dawley rat CCI model assessed as duration of paw withdrawal at 100 mg/kg, ip after 2 hrs; assay type: functional; details: route intraperitoneal; summary of the method: as §6
# Mus musculus [31] = assay: Neurotoxicity in Swiss Albino mouse at 300 mg/kg, ip after 0.5 hr by rotarod test; assay type: functional, organism-based; design: dose 300 mg/kg; summary of the method: as §7
# Rattus norvegicus [32] = assay: Anti-dynamic allodynia effect in Sprague-Dawley rat SNL model assessed as latency to paw withdrawal 100 mg/kg, ip after 1 hr; assay type: functional; details: route intraperitoneal
# Summary of the method: (§8)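 Left L5 spinal nerve ligation rats, tested preoperatively and 9 days postoperatively, then given 100 mg/kg i.p. (vehicle 30% v/v PEG 400 in water). After 10 min acclimatization, plantar surface of affected paw stroked mildly with a cotton-bud; paw lift response recorded. n = 4; retested 0.5-2.5 h post-dose.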
# Rattus norvegicus [33] = assay: Anti-dynamic allodynia effect in Sprague-Dawley rat SNL model assessed as latency to paw withdrawal 100 mg/kg, ip after 0.5 hr; assay type: functional; details: route intraperitoneal; summary of the method: as §8
# Rattus norvegicus [34] = assay: Anti-dynamic allodynia effect in Sprague-Dawley rat SNL model assessed as latency to paw withdrawal 100 mg/kg, ip after 2 hrs; assay type: functional; details: route intraperitoneal; summary of the method: as §8
# Rattus norvegicus [35] = assay: Anti-dynamic allodynia effect in Sprague-Dawley rat SNL model assessed as latency to paw withdrawal 100 mg/kg, ip after 2.5 hrs; assay type: functional; details: route intraperitoneal; summary of the method: as §8
# Rattus norvegicus [36] = assay: Anti-dynamic allodynia effect in Sprague-Dawley rat SNL model assessed as latency to paw withdrawal 100 mg/kg, ip after 1.5 hrs; assay type: functional; details: route intraperitoneal; summary of the method: as §8
Compound,Activity (Rattus norvegicus [1]) [s],Activity (Rattus norvegicus [2]) [s],Activity (Rattus norvegicus [3]) [s],Activity (Rattus norvegicus [4]) [s],Activity (Mus musculus [5]),Activity (Rattus norvegicus [6]) [s],Activity (Mus musculus [7]),Activity (Mus musculus [8]),Activity (Rattus norvegicus [9]) [s],Activity (Rattus norvegicus [10]) [s],Activity (Rattus norvegicus [11]) [s],Activity (Rattus norvegicus [12]) [s],Activity (Mus musculus [13]),inhibition in vivo at 100 mg/kg (Mus musculus [15]) [%],Activity (Mus musculus [16]),Activity (Mus musculus [18]),Activity (Mus musculus [19]),Activity (Rattus norvegicus [20]) [s],Activity (Rattus norvegicus [22]) [s],Activity (Mus musculus [23]),also measured
C/C(=N\NC(=O)NCCCC(=O)O)c1cccc(N)c1,11.2,4.8,15.2,7.3,inactive,13.5,Active,inactive,19.5,9.6,17.3,17.5,inactive,89,Active,inactive,inactive,4.8,6.5,19.7,Activity (Rattus norvegicus [14]): 1.2 s; Activity (Rattus norvegicus [17]): 2.8 s; Activity (Rattus norvegicus [21]): 1.7 s; Activity (Mus musculus [24]): Active; Activity (Rattus norvegicus [25]): 0.9 s; Activity (Rattus norvegicus [26]): 9.9 s; Activity (Rattus norvegicus [27]): 6.6 s; Activity (Rattus norvegicus [28]): 2.4 s; Activity (Rattus norvegicus [29]): 9.3 s; Activity (Rattus norvegicus [30]): 1.4 s; Activity (Mus musculus [31]): Active
O=C(O)CCCNC(=O)NN=C1CCCC1,11.2,12,1.9,5.1,inactive,11,inactive,inactive,9.6,30.7,8.6,10.9,inactive,90,Active,inactive,inactive,25.3,9.9,18,Activity (Rattus norvegicus [32]): 6.6 s; Activity (Rattus norvegicus [33]): 5.7 s; Activity (Rattus norvegicus [34]): 10.3 s; Activity (Rattus norvegicus [35]): 10.92 s; Activity (Rattus norvegicus [36]): 7.8 s; Activity (Mus musculus [24]): Active; Activity (Rattus norvegicus [26]): 17.7 s; Activity (Rattus norvegicus [27]): 22.8 s; Activity (Rattus norvegicus [28]): 5.3 s; Activity (Rattus norvegicus [29]): 32.1 s; Activity (Mus musculus [31]): Active
